{"source": "ChEMBL document CHEMBL3804777", "about": "“Identification and Preclinical Pharmacology of BMS-986104: A Differentiated S1P1 Receptor Modulator in Clinical Trials” (ACS Med Chem Lett, 2016)", "key": {"Blood [1]": {"test_system": "Blood", "test": "Drug metabolism in BALB/c mouse blood assessed as formation of phosphate ester metabolite at 10 mg/kg administered through oral gavage after 4 hrs by LC/MS/MS analysis", "assay_type": "ADME, organism-based", "details": "in vivo", "summary_of_the_method": "(§1)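 Mouse PK study: alcohol prodrug given orally at 10 mg/kg, and formation of the phosphate metabolite in blood measured.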"}, "Blood [2]": {"test_system": "Blood", "test": "Drug metabolism in BALB/c mouse blood assessed as formation of phosphate ester metabolite at 10 mg/kg administered through oral gavage after 24 hrs by LC/MS/MS analysis", "assay_type": "ADME, organism-based", "details": "in vivo", "summary_of_the_method": "as §1"}, "[3]": {"test": "Drug metabolism in BALB/c mouse whole blood assessed as whole blood phosphate area ratio at 10 uM after 4 hrs by LC/MS/MS analysis", "assay_type": "ADME, tissue-based", "summary_of_the_method": "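Mouse whole blood incubated with the amino-alcohol prodrug; phosphorylated product measured by LC/MS/MS after 4 h to give the relative extent of phosphate ester formation.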"}, "Mus musculus [4]": {"test_system": "Mus musculus", "test": "Reduction of blood lymphocyte level in BALB/c mouse at 1 mg/kg administered through oral gavage after 24 hrs by hematology analysis", "assay_type": "functional", "parameters": "scale not given: the % may be the effect or the level left", "summary_of_the_method": "(§2)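 Mice given a single oral 1 mg/kg dose; circulating lymphocytes counted 24 h later as the pharmacodynamic marker.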"}, "Mus musculus [5]": {"test_system": "Mus musculus", "test": "Reduction in blood lymphocyte level in BALB/c mouse at 1 mg/kg, po after 24 hrs by hematology analysis", "assay_type": "functional, organism-based", "summary_of_the_method": "as §2"}, "Heart [6]": {"test_system": "Heart", "test": "Toxicity in guinea pig heart assessed as third degree AV block at 300 nM after 10 mins by ECG analysis", "assay_type": "tissue-based, Cavia porcellus", "details": "0.3 µM", "summary_of_the_method": "(§3)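 Isolated guinea pig hearts perfused with the phosphate at the stated concentrations; ventricular rate and atrioventricular conduction (third-degree AV block) monitored.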"}, "Heart [7]": {"test_system": "Heart", "test": "Toxicity in guinea pig heart assessed as reduction in ventricular rate at 100 nM after 10 mins by ECG analysis", "assay_type": "tissue-based, Cavia porcellus, Cardiac ventricle", "details": "0.1 µM", "summary_of_the_method": "as §3"}}, "note": "Active and inactive are the calls of the source. No cut-off for these calls is given here."}
{"smiles": "CCCCCCC1CCc2cc(C3CCC(N)(CO)C3)ccc2C1", "note": "(stereo in doubt; 3c)", "values": [{"measurement": "Drug metabolism", "setting": "Blood [1]", "result": 12, "unit": "nM"}, {"measurement": "Drug metabolism", "setting": "Blood [2]", "result": 46, "unit": "nM"}, {"measurement": "Ratio", "setting": "[3]", "result": 0.14}, {"measurement": "Activity", "setting": "Mus musculus [4]", "result": 18, "unit": "%"}]}
{"smiles": "CCCCCCC1CCc2cc(C3CCC(N)(CO)C3)ccc2C1", "note": "(stereo in doubt; 3b)", "values": [{"measurement": "Activity", "setting": "Mus musculus [5]", "result": "Active"}]}
{"smiles": "CCCCCCC1CCc2cc(C3CCC(N)(CO)C3)ccc2C1", "note": "(stereo in doubt; 3h)", "values": [{"measurement": "Ratio", "setting": "[3]", "result": 0.17}, {"measurement": "Activity", "setting": "Mus musculus [4]", "result": 60, "unit": "%"}]}
{"smiles": "CCCCCCC1CCc2cc(C3CCC(N)(CO)C3)ccc2C1", "note": "(stereo in doubt; 3a)", "values": [{"measurement": "Drug metabolism", "setting": "Blood [1]", "result": "< 9.8", "unit": "nM"}, {"measurement": "Drug metabolism", "setting": "Blood [2]", "result": 14, "unit": "nM"}, {"measurement": "Ratio", "setting": "[3]", "result": 0.07}, {"measurement": "Activity", "setting": "Mus musculus [4]", "result": 12, "unit": "%"}]}
{"smiles": "CCc1cc(/C(C)=N/OCc2ccc(C3CCCCC3)c(C(F)(F)F)c2)ccc1CN1CC(C(=O)O)C1", "note": "[SIPONIMOD]", "values": [{"measurement": "Activity", "setting": "Heart [6]", "result": "Toxic"}, {"measurement": "Activity", "setting": "Heart [7]", "result": "Toxic"}]}
{"smiles": "CCCCCCC1CCc2cc(C3CCC(N)(CO)C3)ccc2C1", "note": "(stereo in doubt; 3f)", "values": [{"measurement": "Ratio", "setting": "[3]", "result": 0.6}, {"measurement": "Activity", "setting": "Mus musculus [4]", "result": 80, "unit": "%"}]}
